Results: ChEMBL document CHEMBL1150426, “New C5-alkylated indolobenzazepinones acting as inhibitors of tubulin polymerization: cytotoxic and antitumor activities” (J Med Chem, 2008)

Tests used:
KB = test: Cytotoxicity against human KB cells after 72 hrs; format: functional, cell-based
How it was run: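 KB cells in EMEM (4.5 g/L glucose, 10% FCS, 1% glutamine) seeded 5 × 10³/well, dosed after 24 h with compound in DMSO (<0.1%). 72 h exposure, then resazurin 2 h; fluorescence ex 560/em 590 nm. IC50 = 50% fluorescence decrease versus untreated; triplicate.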

[1] = Inhibition of sheep brain tubulin polymerization; design: species or system Ovis aries
How it was run: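 Sheep brain tubulin (about 2–3 mg/mL), purified by two assembly–disassembly cycles, in 0.1 M MES, 0.5 mM MgCl₂, 1 mM EGTA, 1 mM GTP, pH 6.6. Assembly followed by turbidity at 350 nm, 37 °C.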

MDA-MB-231 = test: Antiproliferative activity against human MDA-MB-231 cells after 72 hrs; format: functional, cell-based; conditions: MDA-MB-231, 72 h
How it was run: (§1)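 Cells were seeded at 5 × 10³ per well and cultured for 24 h. Test compound in DMSO (under 0.1%) was then added for 72 h. Resazurin was added for 2 h, and fluorescence was read at ex 560 nm / em 590 nm. IC50 was taken as the concentration giving a 50% fall in fluorescence versus untreated cells. Runs were done in triplicate.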

HCT-116 = test: Antiproliferative activity against human HCT116 cells after 72 hrs; format: functional, cell-based; conditions: HCT-116, 72 h; how it was run: as §1
[2] = Antitumor activity against human U87 tumor transplanted in chick chorio-allantoic membrane assessed as reduction of tumor volume at 100 uM after 4 days; format: functional, U-87MG ATCC; design: scale not given: the % may be the effect or the level left
How it was run: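 On embryonic day 10, 5 × 10⁶ U87 glioma cells were placed on the chick CAM. On day 2 of tumor growth, size-matched tumors were split into groups. From day 3 to day 6, 20 µL of compound at 100 µM was applied locally once daily, and controls got solvent. Volume was calculated as V = 4/3πr³ with r = 1/2√(length × width), using six tumors per group.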

B16-F10 = test: Antiproliferative activity against mouse B16F10 cells after 72 hrs; format: functional, cell-based; conditions: B16-F10, 72 h; how it was run: as §1
A549 = test: Antiproliferative activity against human A549 cells after 72 hrs; format: functional, cell-based; conditions: A549, 72 h; how it was run: as §1
MDA-MB-435 = test: Antiproliferative activity against human MDA-MB-435 cells after 72 hrs; format: functional, cell-based; conditions: MDA-MB-435, 72 h; how it was run: as §1

| Structure (SMILES) | IC50 (KB) [nM] | IC50 [1] [nM] | IC50 (MDA-MB-231) [nM] | IC50 (HCT-116) [nM] | Activity [2] [%] | IC50 (B16-F10) [nM] | IC50 (A549) [nM] | IC50 (MDA-MB-435) [nM] |
| --- | --- | --- | --- | --- | --- | --- | --- | --- |
| CC1NC(=S)c2[nH]c3ccccc3c2-c2ccccc21 (racemic) | 360 |  |  |  |  |  |  |  |
| CC[C@H]1NC(=O)c2[nH]c3ccccc3c2-c2ccccc21 | 35 | 1800 |  |  |  |  |  |  |
| COc1cc2c(c(OC)c1OC)-c1ccc(O)cc1[C@@H](NC(C)=O)CC2 [N-ACETYLCOLCHINOL] | 75 | 3000 | 700 | 100 | 42 | 72 | 250 | 140 |
| COc1ccc2[nH]c3c(c2c1)-c1ccccc1[C@H](C)NC3=O | 3500 | 51000 |  |  |  |  |  |  |
